Structures are written as SMILES.

The test system of one assay is S. setubal. Description: Antibacterial assay of isolated compounds, S. setubal. The format is cell-based. As to conditions: cefixime positive control.
Assay [1] can be described thus: DPPH radical scavenging assay. The following applies: 10 μL sample + 190 μL DPPH, 30 min, 37 °C. The essentials:
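10 μL sample mixed with 190 μL DPPH solution in microplate and held 30 min at 37 °C. Absorbance read spectrophotometrically. % scavenging = (1 − Abs/Abc) × 100, where Abc is the reagent-only negative control; SC50 also described. Ascorbic acid as standard. Triplicate.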
(The DPPH test is a chemical assay of radical scavenging.)

The nature of assay [2]: Total antioxidant capacity. As to conditions: sample 4 mg/mL in DMSO, ascorbic acid equivalents. The essentials: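 100 μL sample (4 mg/mL in DMSO) mixed with 900 μL phosphomolybdenum reagent (0.6 M H2SO4, 28 mM sodium phosphate, 4 mM ammonium molybdate). Heated 90 min at 95 °C, cooled to room temperature, and 200 μL read at 630 nm. Quantified against an ascorbic acid calibration curve as μg AAE/mg extract. Triplicate.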

The test system of a further assay is E. aerogenes. Description: Antibacterial assay of isolated compounds, E. aerogenes. The format is cell-based, Escherichia aerogenes. As to conditions: cefixime positive control.
For a further assay, the system named is lipase. Description: Lipase inhibition assay. The format is biochemical. As to conditions: 50 μL sample, 4 mg/mL in DMSO. A digest of the protocol: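 Lipase dissolved at 10 mg/mL in ultrapure water, spun 5 min at 16,000 rpm; supernatant used. Assay buffer 100 mM Tris, pH 8.2. Mix: 350 μL buffer, 150 μL lipase, 50 μL sample (4 mg/mL in DMSO). Started with 450 μL substrate: 0.08% v/v olive oil in 5 mM sodium acetate pH 5.0 with 1% Triton X-100. Incubated 2 h at 37 °C, spun, read at 400 nm. Orlistat standard. % inhibition = (OD blank − OD sample)/OD blank × 100.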

The nature of a further assay: Total reducing power. As to conditions: sample 4 mg/mL in DMSO, ascorbic acid equivalents. The essentials: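 200 μL sample (4 mg/mL in DMSO) mixed with 400 μL phosphate buffer (0.2 mol/L, pH 6.6) and 1% potassium ferricyanide; 20 min at 50 °C. Added 10% trichloroacetic acid and centrifuged 10 min at 3000 rpm. 200 μL of upper layer mixed with 0.1% FeCl3 and read at 630 nm. Expressed as μg ascorbic acid equivalent/mg extract from a calibration curve. Triplicate.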

Another assay relates to S. aureus (ATCC # 6538). Description: Antibacterial disc diffusion, S. aureus. The format is cell-based, Staphylococcus aureus. As to conditions: isolated compounds; cefixime positive control. (In general: Agar diffusion results depend on both activity and mobility in agar.)
Another assay relates to Salmonella typhi. Description: Antibacterial assay of isolated compounds, S. typhi. Format: cell-based. The following applies: cefixime positive control.
Another assay relates to α-amylase. Description: α-Amylase inhibition assay. The format is biochemical. The following applies: 10 μL sample, 4 mg/mL in DMSO. A digest of the protocol:
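Mix in pH 6.8 phosphate buffer: α-amylase (0.14 U/mL), 10 μL sample (4 mg/mL in DMSO) and starch (2 mg/mL); 30 min at 50 °C. Stopped with 1 M HCl, then iodine/KI reagent (5 mM each) added. Read at 540 nm. Acarbose positive control at 5−200 μg/mL. Sample-free well taken as 100% activity; blank lacked sample and enzyme.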

The subject of another assay is urease. Description: Urease inhibition assay. The following applies: 10 μL sample, 4 mg/mL in DMSO. The format is biochemical. The essentials: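 Mix: 25 μL urease, 50 μL phosphate buffer (3 mM, pH 4.5, containing 100 mM urea) and 10 μL sample (4 mg/mL in DMSO); 15 min at 30 °C. Ammonia detected by phenol–nitroprusside reagent plus alkaline hypochlorite, then 50 min at 30 °C. Read at 630 nm. Thiourea as control. % inhibition = (OD blank − OD sample)/OD blank × 100.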

Another assay deals with M. luteus. Description: Antibacterial assay of isolated compounds, M. luteus. Format: cell-based. As to conditions: cefixime positive control.

`C=C(C)[C@@H]1CC[C@]2(C)CC[C@]3(C)[C@H](CC[C@@H]4[C@@]5(C)CC[C@H](O)C(C)(C)[C@@H]5CC[C@]43C)[C@@H]12` [compound 1, lup-20(29)-en-3β-ol]: in the assay on S. setubal, the “antibacterial ZOI, S. setubal” value was determined as 12 ± 1.3 mm. In addition, the “DPPH % (free-radical scavenging)” value was 68.8 ± 1.1% in assay [1] and 68.8% in [1] (listed as lupeol). The TAC in assay [2] was determined as 55.5 ± 1.3 μgAAE/mg extract. The “antibacterial ZOI, E. aerogenes” value in the assay on E. aerogenes is 14 ± 1.1 mm. In addition, the “lipase inhibition (%)” value in the assay on lipase is 84.0 ± 0.8%. The TRP in the assay “Total reducing power” is on record as 96.9 ± 1.6 μgAAE/mg extract; in the assay “Total reducing power” (listed as lupeol), 96.9 μgAAE/mg extract. Also, the “antibacterial ZOI, S. aureus” value in the assay on S. aureus (ATCC # 6538) is given as 14 ± 1.2 mm. For the same molecule, the “antibacterial ZOI, S. typhi” value in the assay with Salmonella typhi amounted to 18 ± 1.3 mm; in the assay on Salmonella typhi (listed as lupeol), 18 mm. In addition, the “amylase inhibition (%)” value with α-amylase was found to be 16.0 ± 0.4%. Further, the “urease inhibition (%)” value with urease was 85.8 ± 0.9%. In the assay on M. luteus, the “antibacterial ZOI, M. luteus” value turned out to be 15 ± 1.1 mm.

As to `CCCCCCCCCCCCCCCCCCCCCCCCCCCCCCO` [compound 2, 1-triacontanol], the results for the “antibacterial ZOI, S. setubal” value with S. setubal and in the assay on S. setubal (listed as 1-triacontanol) were 15 ± 1.2 mm and 15 mm, respectively. For the same molecule, the “DPPH % (free-radical scavenging)” value in [1] is recorded as 59.4 ± 2.1%. Moreover, the values for the TAC in assay [2] and in assay [2] (listed as 1-triacontanol) were 89.5 ± 1.6 μgAAE/mg extract and 89.5 μgAAE/mg extract, respectively. For the same molecule, the “antibacterial ZOI, E. aerogenes” value with E. aerogenes was 15 ± 1.4 mm; with E. aerogenes (listed as 1-triacontanol), 15 mm. Besides, the “lipase inhibition (%)” value in the assay with lipase is on record as 50.8 ± 0.9%. For the same molecule, the TRP in “Total reducing power” was determined as 55.2 ± 1.8 μgAAE/mg extract. Moreover, in the assay with S. aureus (ATCC # 6538), the “antibacterial ZOI, S. aureus” value was determined as 9 ± 1.3 mm. Also, the “antibacterial ZOI, S. typhi” value in the assay on Salmonella typhi was found to be 10 ± 1.3 mm. Moreover, the “amylase inhibition (%)” value with α-amylase was determined as 29.9 ± 1.4%. In addition, in the assay with urease, the “urease inhibition (%)” value is recorded as 82.5 ± 0.8%. For the same molecule, the “antibacterial ZOI, M. luteus” value in the assay on M. luteus was found to be 10 ± 0.9 mm.

With `COC(=O)c1ccccc1` [compound 3, methyl benzoate], the “antibacterial ZOI, S. setubal” value in the assay on S. setubal was determined as 13 ± 1.1 mm. In [1], the “DPPH % (free-radical scavenging)” value worked out at 49.4 ± 1.9%. Further, the TAC in assay [2] turned out to be 82.5 ± 1.3 μgAAE/mg extract; in assay [2] (listed as methyl benzoate) it was 82.5 μgAAE/mg extract. In addition, in the assay on E. aerogenes, the “antibacterial ZOI, E. aerogenes” value is reported as 15 ± 1.1 mm. For the same molecule, the “lipase inhibition (%)” value with lipase is on record as 50.3 ± 0.5%. For the same molecule, the TRP in the assay “Total reducing power” was determined as 45.2 ± 1.6 μgAAE/mg extract. Also, the “antibacterial ZOI, S. aureus” value in the assay with S. aureus (ATCC # 6538) worked out at 7 ± 0.8 mm. For the same molecule, in the assay on Salmonella typhi, the “antibacterial ZOI, S. typhi” value is listed as 10 ± 1.1 mm. Also, in the assay with α-amylase, the “amylase inhibition (%)” value came out at 26.2 ± 0.5%. Besides, the “urease inhibition (%)” value with urease was found to be 55.1 ± 1.2%. Moreover, the “antibacterial ZOI, M. luteus” value in the assay on M. luteus turned out to be 14 ± 1.1 mm.

In the case of `O=C(O)c1ccccc1` [compound 4, benzoic acid], the “antibacterial ZOI, S. setubal” value in the assay on S. setubal worked out at 15 ± 1.7 mm. Moreover, the “DPPH % (free-radical scavenging)” value in [1] is listed as 50.8 ± 1.6%. Also, the TAC in assay [2] turned out to be 60.6 ± 1.8 μgAAE/mg extract. For the same molecule, the “antibacterial ZOI, E. aerogenes” value with E. aerogenes came to 12 ± 1.4 mm. Besides, the “lipase inhibition (%)” value in the assay on lipase was determined as 58.9 ± 0.7%. The TRP in “Total reducing power” is listed as 59.5 ± 1.5 μgAAE/mg extract. For the same molecule, in the assay with S. aureus (ATCC # 6538), the “antibacterial ZOI, S. aureus” value is reported as 12 ± 1.6 mm. Besides, the entries for the “antibacterial ZOI, S. typhi” value in the assay on Salmonella typhi and in the assay on Salmonella typhi (listed as benzoic acid) were 15 ± 1.5 mm and 15 mm, respectively. Also, in the assay with α-amylase, the “amylase inhibition (%)” value is on record as 36.5 ± 0.9%. Also, in the assay with urease, the “urease inhibition (%)” value is 65.8 ± 0.6%. In the assay with M. luteus, the “antibacterial ZOI, M. luteus” value stood at 13 ± 1.2 mm.

In the case of `C[C@H]1[C@H](C)CC[C@]2(C(=O)O)CC[C@]3(C)C(=CC[C@@H]4[C@@]5(C)CC[C@H](O)C(C)(C)[C@@H]5CC[C@]43C)[C@H]12` [compound 5, 3β-hydroxy-urs-12-en-28-oic acid], in the assay with S. setubal, the “antibacterial ZOI, S. setubal” value amounted to 13 ± 1.2 mm. Further, the “DPPH % (free-radical scavenging)” value in assay [1] came to 58.6 ± 1.7%. In addition, in [2], the TAC stood at 70.4 ± 1.8 μgAAE/mg extract. In the assay on E. aerogenes, the “antibacterial ZOI, E. aerogenes” value was found to be 12 ± 1.3 mm. The “lipase inhibition (%)” value with lipase is listed as 76.6 ± 0.8%. Besides, in “Total reducing power”, the TRP was found to be 76.2 ± 1.5 μgAAE/mg extract. The “antibacterial ZOI, S. aureus” value in the assay on S. aureus (ATCC # 6538) was found to be 13 ± 1.3 mm. Further, the “antibacterial ZOI, S. typhi” value in the assay on Salmonella typhi amounted to 16 ± 1.8 mm; with Salmonella typhi (listed as ursolic acid), 16 mm. For the same molecule, the “amylase inhibition (%)” value in the assay with α-amylase turned out to be 48.9 ± 0.6%. Further, the “urease inhibition (%)” value in the assay on urease was 78.8 ± 0.5%. Moreover, in the assay with M. luteus, the “antibacterial ZOI, M. luteus” value is 14 ± 1.4 mm.

With `O=C(O)c1cccc(O)c1` [compound 6, 3-hydroxybenzoic acid], the “antibacterial ZOI, S. setubal” value in the assay on S. setubal is recorded as 14 ± 1.7 mm. In addition, the “DPPH % (free-radical scavenging)” value in assay [1] worked out at 65.8 ± 1.6%; in assay [1] (listed as 3-Hydroxybenzoic acid) it was 65.8%. In assay [2], the TAC was 66.6 ± 1.5 μgAAE/mg extract. For the same molecule, in the assay with E. aerogenes, the “antibacterial ZOI, E. aerogenes” value is 15 ± 1.4 mm. Further, the “lipase inhibition (%)” value in the assay on lipase worked out at 51.9 ± 0.7%. The TRP in “Total reducing power” was 62.5 ± 1.3 μgAAE/mg extract. Moreover, the “antibacterial ZOI, S. aureus” value in the assay on S. aureus (ATCC # 6538) was 15 ± 1.6 mm. Further, in the assay with Salmonella typhi, the “antibacterial ZOI, S. typhi” value worked out at 16 ± 1.5 mm. Further, the “amylase inhibition (%)” value in the assay on α-amylase is recorded as 31.5 ± 0.8%. Besides, the “urease inhibition (%)” value with urease is 59.8 ± 0.6%. For the same molecule, in the assay with M. luteus, the “antibacterial ZOI, M. luteus” value is 15 ± 1.2 mm.
